High-throughput results deposited in PubChem by several laboratories.
An excerpt weighted towards active compounds, which were near 2.6% of everything screened.
ARFGAP1 inh – rat ARFGAP1 inhibition | Q62848 | Arfgap1-stimulated ARF1 GTP hydrolysis, GDP FP detection | inhibition, % at 16.5 µM | 0.26% of 360,000 active;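 active = inhibition above a per-plate limit, mean inhibition of low control wells plus 3 SD, cut at about 25% in these data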;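 note: 0% = DMSO wells with enzyme and 100% = wells lacking Arfgap1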
Target sequence (Q62848 1-136 limits assumed): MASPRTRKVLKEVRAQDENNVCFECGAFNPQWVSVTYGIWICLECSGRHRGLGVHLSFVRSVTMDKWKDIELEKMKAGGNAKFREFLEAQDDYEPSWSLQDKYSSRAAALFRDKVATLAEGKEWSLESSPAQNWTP
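System: truncated rat Arfgap1 GAP domain / Benchmarks: high control wells lacking Arfgap1, low control full reaction with DMSO / Times: compound-enzyme preincubation 20 min, reaction 120 min, detection 60 min, 25 °C / Repeats: one replicate per compound / Also added: human ARF1(Δ1-17)-GTP substrate / Measured by: Tracer-displacement fluorescence polarization with EDTA stop, 620/688 nm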
PHOSPHO1 block – PHOSPHO1 (human) inhibition; 1.1% of 290,000 active; recombinant PHOSPHO1, absorbance phosphatase assay; inhibition, % at 13.3 µM; Q8TCT1; in the data active = inhibition above about 60%
Target sequence (Q8TCT1 whole entry, looked up): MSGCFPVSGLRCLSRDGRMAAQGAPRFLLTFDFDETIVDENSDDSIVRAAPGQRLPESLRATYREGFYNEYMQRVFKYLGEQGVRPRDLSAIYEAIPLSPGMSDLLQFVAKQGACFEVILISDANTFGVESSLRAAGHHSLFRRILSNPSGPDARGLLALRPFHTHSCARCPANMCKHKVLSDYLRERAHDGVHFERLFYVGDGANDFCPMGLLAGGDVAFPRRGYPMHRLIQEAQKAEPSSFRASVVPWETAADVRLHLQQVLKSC
IMP-1 inhibitor – inhibitors of Pseudomonas aeruginosa IMP-1 metallo-beta-lactamase; inhibition, % at 5.6 µM; 0.45% of 290,000 active; purified IMP-1, nitrocefin hydrolysis, epi-absorbance fluorescence;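 active = inhibition above the mean plus 3 SD of all compounds in the same screening run, cut at about 4.5% in these data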;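 note: 0% = IMP-1 with DMSO and 100% = DMSO wells lacking enzyme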
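Test system: recombinant IMP-1 enzyme, purified / Medium: HEPES buffer pH 7.1 with ZnSO4 and Brij 35 / Doses: single dose, 5.6 µM / Times: 25 °C, 15 min preincubation, 25 min reaction / Detection: Epi-absorbance via hydrolysed-nitrocefin quenching of white-plate fluorescence, 480/530 nm, EDTA stop / Evaluation: percent inhibition from optical density relative to buffer-blank wells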
VIM-2 inh – inhibitors of Pseudomonas aeruginosa VIM-2 metallo-beta-lactamase. inhibition, % at 5.6 µM. purified VIM-2, nitrocefin hydrolysis, epi-absorbance fluorescence. 0.89% of 290,000 active;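 active = inhibition above the mean of all tested compounds plus 3 SD, cutoff set per screening run, cut at about 7.5% in these data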;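 note: red hydrolysis product quenches plate fluorescence so inhibitors raise well fluorescence; 0% = enzyme with DMSO and 100% = DMSO without enzyme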
ASAP1 GAP inh – blocks human ASAP1-stimulated Arf1 GTP hydrolysis. Q9ULH1. 0.19% of 360,000 active. inhibition, % at 16.5 µM. GDP FP detection. AID 624377; in the data active = inhibition above about 25%;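 note: 0% = vehicle with enzyme and substrate and 100% = no enzyme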
Calb FLC – affects C. albicans growth with fluconazole | C. albicans CaCi-2 + fluconazole, Alamar Blue growth, 48 h | 0.57% of 300,000 active | AID 1979 | growth inhibition, % (no concentration beside the values);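 active = growth inhibition above about 58% in most replicates, limit read from the data, passing the limit was not always enough; inconclusive = exactly half the replicates above a set limit; inactive = most replicates below a set limit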;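 note: all wells also contain fluconazole at 8 µg/ml as a sub-toxic cotreatment; 0% = median of DMSO wells and 100% = median of geldanamycin control wells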
* hit, by the source's call; ? = inconclusive; / = not tested or not shown.

SMILES	ARFGAP1 inh	PHOSPHO1 block	IMP-1 inhibitor	VIM-2 inh	ASAP1 GAP inh	Calb FLC
O=C(COc1ccc(F)cc1Br)N1CCN(S(=O)(=O)/C=C/c2ccccc2)CC1	-2	62*	-3	-4	1	11
COC(=O)[C@H](Cc1ccccc1)NC(=O)[C@H]1O[C@@H](n2cnc3c(=O)[nH]c(N)nc32)[C@H](O)[C@@H]1O	4	/	/	/	-1	/
Cn1c2ccc(Br)cc2c2nnc(SCC(=O)O)nc21	5	-18	2	9.8*	-1	34
COC(=O)c1cccc(N2C(=O)C[C@](Sc3ccc(C)cc3)(C(=O)OC)[C@H]2c2ccccc2)c1	3	/	/	/	-1	/
CC(C)C[C@H]1CNC(=S)N1C[C@H]1CCCN1C[C@H](CC(C)C)N1C[C@H](Cc2ccc(O)cc2)N(CC2CCCCC2)C1=S	7	/	/	/	13	/
CCOC(=O)CSc1nnc(-c2ccccc2)o1	-9	-6	-3	-2	1	-4
Nc1ccc(S(=O)(=O)NNC(=O)C(=O)NNc2ccccc2)cc1	1	-7	-1	-1	0	106*
O=C(NS(=O)(=O)c1ccccc1[N+](=O)[O-])[C@H]1O[C@@H](n2ccc(=O)[nH]c2=O)[C@H](O)[C@@H]1O	-2	/	/	/	1	/
O=S(=O)(NCc1ccccc1)c1cc(Br)ccc1Br	-5	/	/	/	1	/
CCn1nccc1C(=O)Nc1cccc(C)c1C	0	45	17*	-1	-3	-5
O=C(C(=O)N1CCN(C(=O)c2cc(C(F)(F)F)cc(C(F)(F)F)c2)CC1)c1cccc(C(F)(F)F)c1	-4	/	/	/	-8	/
O=C(CSc1nnc(-c2ccc(Br)cc2)o1)Nc1cccc2ccccc12	-7	-12	-1	-4	-6	85*
CN1CCN(C(c2ccc(C(F)(F)F)cc2)c2cc(Cl)c3cccnc3c2O)CC1 (stereo unspecified)	5	-104	-2	-4	13	100*
c1ccc2c(c1)Cc1cc3ccccc3nc1-2	0	28	-3	7	8	-2
CCn1c(-c2ccc(C)cc2)n[nH]c1=S	1	100*	-3	-2	4	3
CCCCSc1nnc(-c2cc(Br)ccc2N)c(=O)[nH]1	-7	7	-5	1	3	0
Cc1ccccc1SCCNC(=O)c1ccccc1Br	-5	60*	-2	-2	1	2
CCCc1ccc2c(C)cccc2n1	9	/	/	/	-14	/
CCCCCCC(=O)Nc1nc(C)c(-c2csc(Nc3cc(OC)ccc3OC)n2)s1	21	77*	10*	-2	7	-6
CCn1c(COc2ccccc2C)nnc1SCC(=O)CC(=O)Nc1ccccc1	-3	69*	-6	-3	10	9
Cc1ccc(SCCC(=O)NC2CC2)cc1	-12	1	0	-2	-3	24
Cn1cc(CC(=O)Nc2ccc(Oc3cccnc3)cc2)c2ccccc21	5	/	/	/	12	/
COC(=O)c1ccccc1NC(=O)CCS(=O)(=O)c1ccc(Br)cc1	-2	38	35*	-2	-13	11
Cc1ccccc1N1CCN(CCN2C(=O)CC(=C3c4ccccc4-c4ccccc43)C2=O)CC1	0	/	-2	1	1	90*
O=C1COc2ccc(C(=O)CSc3nnc(-c4cccs4)n3Cc3ccccc3)cc2N1	8	74*	-3	9.3*	1	1
SMILES	ARFGAP1 inh	PHOSPHO1 block	IMP-1 inhibitor	VIM-2 inh	ASAP1 GAP inh	Calb FLC
CCOC(=O)Cn1c(C(=O)OCC)cc2sccc21	11	10	-3	-2	1	-18
c1ccc(Cc2nn3c(COc4ccccc4)nnc3s2)cc1	1	66*	-2	-2	3	-10
Cc1ccc(OCc2cc(C(=O)NCc3cnn(-c4cccc(F)c4)c3)no2)cn1	4	44	-2	-1	-3	78*
Cc1cc(C)c2nc(N3CCOCC3)c(C#N)cc2c1	-6	/	-1	2	9	-2
Cc1ccc(C2c3c(n[nH]c3C)C(=O)N2c2ccccc2)cc1 (stereo unspecified)	-5	/	/	/	-1	/
Cn1c2ccccc2c2nnc(SCC(=O)NC3CC3)nc21	10	35	1	9.2*	-12	-4
Cc1cc2c(c(=O)o1)[C@@]1(C(=O)N(C)c3cc(Br)ccc31)C1=C(CCCC1=O)O2	-1	/	/	/	8	/
COc1cc(F)ccc1-c1csc(C(NC(C)=O)c2cccc(F)c2)n1 (stereo unspecified)	-1	/	/	/	15	/
CN(C)c1cccc2c1c(NC(=O)c1ccc(F)cc1)nn2C	-7	62*	-4	-2	-7	-1
O=C(CCS(=O)(=O)c1ccccc1)Nc1nc2cc3c(cc2s1)OCCO3	0	16	-1	0	7	82*
c1cncc(-c2nc3ccccc3s2)c1	-4	-36	-1	-1	6	14
O=C(Nc1ccc(F)c(F)c1)C1CCCN(S(=O)(=O)c2cnc[nH]2)C1 (stereo unspecified)	/	25	-1	2	/	-1
Oc1ccc(CN2CCN(Cc3ccccc3)CC2)c2cccnc12	0	/	-2	-1	-3	60*
Cn1c(C(=O)NCCCN2CCc3ccccc3C2)cc2c(=O)n(C)c3ccccc3c21	9	-3	-3	9.8*	6	-6
CCOC(=O)N1CCC(=NNC(=O)c2cc3ccccc3cc2O)CC1	17	11	-3	-1	4	44
COC(=O)C1=C(C)N(C)C(=NCC2CC2)NC1CCc1ccccc1 (stereo unspecified)	11	/	/	/	5	/
CC(C(=O)c1ccccc1)[n+]1cccc(Br)c1 (stereo unspecified)	5	24	-2	-1	11	75*
COc1cc(OC)c(C2CC(=O)N3CN(c4ccccc4)CSC3=C2C#N)cc1OC (stereo unspecified)	-5	103*	-3	0	10	31
